Test results as given in ChEMBL document CHEMBL1135657, “Novel dual inhibitors of AChE and MAO derived from hydroxy aminoindan and phenethylamine as potential treatment for Alzheimer's disease” (J Med Chem, 2002).

Assays:
[1] = target: T1, Amine oxidase [flavin-containing] A (Rattus norvegicus, UniProt P21396); test: In vitro inhibitory concentration against Monoamine oxidase A of rat brain homogenates; value ranges from 0.09-0.16; assay type: tissue-based
T1 sequence (P21396 whole entry): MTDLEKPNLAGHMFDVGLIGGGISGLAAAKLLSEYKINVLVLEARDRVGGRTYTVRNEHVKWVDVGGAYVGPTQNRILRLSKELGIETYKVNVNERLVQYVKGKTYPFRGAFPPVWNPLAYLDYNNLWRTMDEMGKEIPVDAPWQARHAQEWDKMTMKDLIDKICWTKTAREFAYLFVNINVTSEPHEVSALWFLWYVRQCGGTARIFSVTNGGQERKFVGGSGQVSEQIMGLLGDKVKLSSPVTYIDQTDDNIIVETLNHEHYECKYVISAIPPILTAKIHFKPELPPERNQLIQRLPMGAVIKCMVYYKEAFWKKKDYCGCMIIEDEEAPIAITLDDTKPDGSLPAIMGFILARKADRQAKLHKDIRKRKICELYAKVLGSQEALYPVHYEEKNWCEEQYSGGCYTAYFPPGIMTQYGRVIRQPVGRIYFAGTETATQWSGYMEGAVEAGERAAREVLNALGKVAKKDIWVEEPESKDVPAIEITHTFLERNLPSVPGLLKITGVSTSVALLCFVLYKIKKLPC

[2] = target: T2, Acetylcholinesterase (Homo sapiens, UniProt P22303); test: In vitro inhibitory concentration against purified Acetylcholinesterase of human erythrocytes; value ranges from 1.32-2.23
T2 sequence (P22303 whole entry): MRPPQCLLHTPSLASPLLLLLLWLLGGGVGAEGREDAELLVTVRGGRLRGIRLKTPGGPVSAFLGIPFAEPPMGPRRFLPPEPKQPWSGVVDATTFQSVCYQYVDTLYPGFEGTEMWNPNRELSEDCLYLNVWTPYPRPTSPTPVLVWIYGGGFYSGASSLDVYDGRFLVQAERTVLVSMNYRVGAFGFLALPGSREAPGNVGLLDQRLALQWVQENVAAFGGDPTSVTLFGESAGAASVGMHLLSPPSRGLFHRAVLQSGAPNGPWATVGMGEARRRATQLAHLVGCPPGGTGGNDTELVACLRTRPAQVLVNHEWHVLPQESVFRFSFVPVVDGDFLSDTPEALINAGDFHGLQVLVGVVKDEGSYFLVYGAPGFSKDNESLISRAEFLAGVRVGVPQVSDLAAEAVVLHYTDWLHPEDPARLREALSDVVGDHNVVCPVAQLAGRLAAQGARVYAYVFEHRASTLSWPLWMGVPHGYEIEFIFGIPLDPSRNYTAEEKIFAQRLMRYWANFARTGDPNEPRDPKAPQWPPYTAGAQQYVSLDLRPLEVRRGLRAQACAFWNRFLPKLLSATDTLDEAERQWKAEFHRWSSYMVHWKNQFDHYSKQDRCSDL

[3] = target: T3, Butyrylcholinesterase (Equus caballus, UniProt Q9N1N9); test: In vitro inhibitory concentration against Butyrylcholinesterase of horse serum; value ranges from 0.73-0.77
T3 sequence (Q9N1N9 whole entry): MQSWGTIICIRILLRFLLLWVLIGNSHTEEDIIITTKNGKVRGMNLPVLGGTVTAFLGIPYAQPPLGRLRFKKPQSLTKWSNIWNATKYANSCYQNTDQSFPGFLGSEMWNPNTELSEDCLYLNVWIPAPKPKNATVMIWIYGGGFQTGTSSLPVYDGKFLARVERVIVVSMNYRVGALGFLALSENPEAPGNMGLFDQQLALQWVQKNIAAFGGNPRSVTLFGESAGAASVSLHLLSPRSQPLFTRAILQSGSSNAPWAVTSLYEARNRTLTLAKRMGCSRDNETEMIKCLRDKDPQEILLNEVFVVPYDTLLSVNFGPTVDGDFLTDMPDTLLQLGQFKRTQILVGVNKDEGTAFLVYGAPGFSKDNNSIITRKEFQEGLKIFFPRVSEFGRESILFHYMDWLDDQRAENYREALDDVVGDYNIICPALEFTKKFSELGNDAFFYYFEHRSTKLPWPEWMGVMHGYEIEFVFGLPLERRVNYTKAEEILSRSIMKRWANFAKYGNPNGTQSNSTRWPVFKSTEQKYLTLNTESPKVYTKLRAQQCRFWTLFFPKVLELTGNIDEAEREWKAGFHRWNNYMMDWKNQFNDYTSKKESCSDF
In short: (§1)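 Ellman assay followed, with 200 µM butyrylthiocholine as substrate. Runs were in triplicate with four-point dose-response curves. IC50 and fiducial limits came from log concentration versus % inhibition.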

[4] = target: T4, Amine oxidase [flavin-containing] B (Rattus norvegicus, UniProt P19643); test: In vitro inhibitory concentration against Monoamine oxidase B of rat brain homogenates; value ranges from 0.3-1.2; assay type: tissue-based
T4 sequence (P19643 whole entry): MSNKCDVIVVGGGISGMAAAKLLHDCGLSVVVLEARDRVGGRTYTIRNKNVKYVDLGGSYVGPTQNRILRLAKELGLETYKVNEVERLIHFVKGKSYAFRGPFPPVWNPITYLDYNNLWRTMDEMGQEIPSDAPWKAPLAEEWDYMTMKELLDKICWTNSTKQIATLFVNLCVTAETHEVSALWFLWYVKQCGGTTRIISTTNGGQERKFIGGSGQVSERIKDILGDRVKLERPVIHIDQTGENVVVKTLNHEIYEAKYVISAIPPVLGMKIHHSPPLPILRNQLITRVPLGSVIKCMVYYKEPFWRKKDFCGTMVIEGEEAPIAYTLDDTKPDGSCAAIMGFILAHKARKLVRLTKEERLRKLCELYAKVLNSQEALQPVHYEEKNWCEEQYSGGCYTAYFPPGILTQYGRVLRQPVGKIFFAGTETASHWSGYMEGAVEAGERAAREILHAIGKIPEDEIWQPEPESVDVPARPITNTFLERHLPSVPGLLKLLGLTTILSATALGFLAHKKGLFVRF

[5] = target: T1, Amine oxidase [flavin-containing] A; test: In vitro inhibitory concentration against Monoamine oxidase A of rat brain homogenates; value ranges from 4.7-16.8; assay type: tissue-based
[6] = target: T4, Amine oxidase [flavin-containing] B; test: In vitro inhibitory concentration against Monoamine oxidase B of rat brain homogenates; value ranges from 2.8-8.3; assay type: tissue-based
[7] = target: T4, Amine oxidase [flavin-containing] B; test: In vitro inhibitory concentration against Monoamine oxidase B of rat brain homogenates; value ranges from 22-530; assay type: tissue-based
[8] = target: T1, Amine oxidase [flavin-containing] A; test: In vitro inhibitory concentration against Monoamine oxidase A of rat brain homogenates; value ranges from 14-340; assay type: tissue-based
[9] = target: T1, Amine oxidase [flavin-containing] A; test: In vitro inhibitory concentration against Monoamine oxidase A of rat brain homogenates; value ranges from 0.1-0.9; assay type: tissue-based
[10] = target: T4, Amine oxidase [flavin-containing] B; test: In vitro inhibitory concentration against Monoamine oxidase B of rat brain homogenates; value ranges from 1.5-5.2; assay type: tissue-based
[11] = target: T2, Acetylcholinesterase; test: In vitro inhibitory concentration against purified Acetylcholinesterase of human erythrocytes; value ranges from 0.79-0.93
[12] = target: T4, Amine oxidase [flavin-containing] B; test: In vitro inhibitory concentration against Monoamine oxidase B of rat brain homogenates; value ranges from 0.11-0.57; assay type: tissue-based
In short: (§2)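 Rat brain homogenate (in 0.3 M sucrose) as enzyme source; compounds diluted 10⁻²M to 10⁻⁹M in 0.05 M phosphate buffer with 0.15 μM clorgyline; preincubated 60 min at 37 °C, then 10 μM ¹⁴C-phenylethylamine added for 20 min more; stopped with citric acid; metabolites extracted into toluene/ethyl acetate, scintillation counted; activity as % of control, tranylcypromine blank.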

[13] = target: T1, Amine oxidase [flavin-containing] A; test: In vitro inhibitory concentration against Monoamine oxidase A of rat brain homogenates; value ranges from 0.8-3.7; assay type: tissue-based
[14] = target: T3, Butyrylcholinesterase; test: In vitro inhibitory concentration against Butyrylcholinesterase of horse serum; value ranges from 0.45-1.08; in short: as §1
[15] = target: T2, Acetylcholinesterase; test: In vitro inhibitory concentration against purified Acetylcholinesterase of human erythrocytes; value ranges from 3.69-33.1
[16] = target: T3, Butyrylcholinesterase; test: In vitro inhibitory concentration against Butyrylcholinesterase of horse serum; value ranges from 0.28-0.30; in short: as §1
[17] = target: T2, Acetylcholinesterase; test: In vitro inhibitory concentration against purified Acetylcholinesterase of human erythrocytes; value ranges from 26.2-5898
[18] = target: T4, Amine oxidase [flavin-containing] B; test: In vitro inhibitory concentration against Monoamine oxidase B of rat brain homogenates; value ranges from 75-200
[19] = target: T1, Amine oxidase [flavin-containing] A; test: In vitro inhibitory concentration against Monoamine oxidase A of rat brain homogenates; value ranges from 12.1-17.6; assay type: tissue-based
[20] = target: T2, Acetylcholinesterase; test: In vitro inhibitory concentration against purified Acetylcholinesterase of human erythrocytes; value ranges from 13.6-27.3
[21] = target: T3, Butyrylcholinesterase; test: In vitro inhibitory concentration against Butyrylcholinesterase of horse serum; value ranges from 1.19-8.56; in short: as §1
[22] = target: T4, Amine oxidase [flavin-containing] B; test: In vitro inhibitory concentration against Monoamine oxidase B of rat brain homogenates; value ranges from 0.08-0.38; assay type: tissue-based; in short: as §2
[23] = target: T1, Amine oxidase [flavin-containing] A; test: In vitro inhibitory concentration against Monoamine oxidase A of rat brain homogenates; value ranges from 1.8-2.5; assay type: tissue-based
[24] = target: T3, Butyrylcholinesterase; test: In vitro inhibitory concentration against Butyrylcholinesterase of horse serum; value ranges from 0.90-0.95; in short: as §1
[25] = target: T4, Amine oxidase [flavin-containing] B; test: In vitro inhibitory concentration against Monoamine oxidase B of rat brain homogenates; value ranges from 9.5-17.2
[26] = target: T2, Acetylcholinesterase; test: In vitro inhibitory concentration against purified Acetylcholinesterase of human erythrocytes; value ranges from 12.6-74.0
[27] = target: T1, Amine oxidase [flavin-containing] A; test: In vitro inhibitory concentration against Monoamine oxidase A of rat brain homogenates; value ranges from 2-8; assay type: tissue-based
[28] = target: T3, Butyrylcholinesterase; test: In vitro inhibitory concentration against Butyrylcholinesterase of horse serum; value ranges from 0.21-1.26; in short: as §1
[29] = target: T2, Acetylcholinesterase; test: In vitro inhibitory concentration against purified Acetylcholinesterase of human erythrocytes
[30] = target: T1, Amine oxidase [flavin-containing] A; test: In vitro inhibitory concentration against Monoamine oxidase A of rat brain homogenates; value ranges from 150-320; assay type: tissue-based
[31] = target: T2, Acetylcholinesterase; test: In vitro inhibitory concentration against purified Acetylcholinesterase of human erythrocytes; value ranges from 7.5-19.5
[32] = target: T4, Amine oxidase [flavin-containing] B; test: In vitro inhibitory concentration against Monoamine oxidase B of rat brain homogenates; value ranges from 30-230; assay type: tissue-based
[33] = target: T1, Amine oxidase [flavin-containing] A; test: In vitro inhibitory concentration against Monoamine oxidase A of rat brain homogenates; value ranges from 370-520; assay type: tissue-based
[34] = target: T2, Acetylcholinesterase; test: In vitro inhibitory concentration against purified Acetylcholinesterase of human erythrocytes; value ranges from 0.18-0.32
[35] = target: T4, Amine oxidase [flavin-containing] B; test: In vitro inhibitory concentration against Monoamine oxidase B of rat brain homogenates; value ranges from 11-52; assay type: tissue-based
[36] = target: T1, Amine oxidase [flavin-containing] A; test: In vitro inhibitory concentration against Monoamine oxidase A of rat brain homogenates; value ranges from 1.3-5.6; assay type: tissue-based
[37] = target: T3, Butyrylcholinesterase; test: In vitro inhibitory concentration against Butyrylcholinesterase of horse serum; value ranges from 0.16-0.41; in short: as §1

`C#CCN(C)C(C)Cc1cccc(OC(=O)N(C)C)c1` (configuration not stated) showed an IC50 [1] of 0.12 µM, an IC50 [2] of 1.64 µM and an IC50 [3] of 0.75 µM. For the same compound, the IC50 [4] was 0.8 µM.

Compound `C#CCN(C)C(C)Cc1cccc(O)c1` (configuration not stated) has an IC50 [5] of 8.9 µM and an IC50 [6] of 4.8 µM.

In the case of `C#CCNCCc1cccc(O)c1`, the IC50 [7] is reported as 107 µM and the IC50 [8] is reported as 67 µM.

In the case of `C#CCN(C)CCc1cccc(OC(=O)N(C)C)c1`, the IC50 [9] is reported as 0.3 µM, the IC50 [10] is reported as 2.8 µM and the IC50 [11] is reported as 0.85 µM.

Work on `C#CCN(C)C(C)Cc1cccc(OC(=O)N(C)C2CCCCC2)c1` (configuration not stated) yielded an IC50 [12] of 0.24 µM, an IC50 [13] of 1.7 µM and an IC50 [14] of 0.67 µM. For the same compound, the IC50 [15] was 8.67 µM.

`C#CCNC1CCc2ccc(OC(=O)N(C)CC)cc2C1` (configuration not stated) gave an IC50 [16] of 0.29 µM, an IC50 [17] of 204 µM and an IC50 [18] of 120 µM.

Compound `C#CCNC(C)Cc1cccc(OC(=O)N(C)CCC)c1` (configuration not stated) has an IC50 [19] of 14.6 µM, an IC50 [20] of 19.1 µM and an IC50 [21] of 2.07 µM. It also gave an IC50 [22] of 0.17 µM.

In the case of `C#CCNC(C)Cc1cccc(OC(=O)N(C)CC)c1` (configuration not stated), the IC50 [23] is reported as 2.1 µM, the IC50 [24] is reported as 0.93 µM and the IC50 [25] is reported as 12.8 µM. It also gave an IC50 [26] of 33.9 µM.

For `C#CCN(C)[C@@H]1CCc2ccc(OC(=O)N(C)CC)cc21`, the IC50 [27] was 4 µM, the IC50 [28] was 0.55 µM and the IC50 [29] was 1200 µM.

Compound `C#CCN[C@@H]1CCc2ccc(OC(=O)N(C)CCCC)cc21` has an IC50 [30] of 220 µM, an IC50 [31] of 11.6 µM and an IC50 [32] of 150 µM.

With `C#CCN[C@H]1CCc2ccc(O)cc21` the IC50 [33] was 440 µM.

`C#CCNCCc1cccc(OC(=O)N(C)C)c1` gave an IC50 [34] of 0.22 µM, an IC50 [35] of 24 µM and an IC50 [36] of 2.7 µM. It also gave an IC50 [37] of 0.21 µM.
